Activity calls are given as the source filed them. The rule behind the calls is not given here.
What was measured:
Plasmodium yoelii [1] = experiment: In vivo resistance reversal (control MST = 1 week) in chloroquine-resistant Plasmodium yoelii nigerienses infected Swiss Albino mice (Mus musculus); assay type: functional
Plasmodium berghei [2] = experiment: In vivo antimalarial activity as parasitaemia at day 17 in chloroquine-resistant Plasmodium berghei infected Mastomys coucha treated to day 10; range >25-30%; assay type: functional
[3] = test system: Plasmodium yoelii nigeriensis; experiment: Hemozoin formation in chloroquine-resistant Plasmodium yoelii
Plasmodium berghei [4] = experiment: In vivo resistance reversal at day 10 against chloroquine-resistant Plasmodium berghei infected Mastomys coucha at 10 mg/kg; range 20-22; assay type: functional
Plasmodium yoelii [5] = experiment: In vivo antimalarial activity as pretreatment parasitaemia in chloroquine-resistant Plasmodium yoelii nigeriensis infected Swiss Albino mice (Mus musculus); range 1-2%; assay type: functional
Plasmodium yoelii [6] = experiment: In vivo antimalarial activity as parasitemia at days 6-10 in chloroquine-resistant Plasmodium yoelii nigerienses infected Swiss Albino mice (Mus musculus); range 70-80%; assay type: functional
Plasmodium berghei [7] = experiment: (§1) In vivo pretreatment parasitemia in chloroquine-resistant Plasmodium berghei infected Mastomys coucha; range 4-5%; assay type: functional
[8] = test system: Plasmodium yoelii nigeriensis; experiment: In Vitro inhibition of Heme Oxygenase in Cell-free parasite Plasmodium yoelii at concentration 50 uM; assay type: functional
Procedure, shortened: (§2)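 Heme oxygenase activity was measured as bilirubin formation in a post-mitochondrial fraction. The parasite enzyme came from cell-free P. yoelii, isolated from infected blood by density gradient centrifugation and saponin lysis. The host enzyme came from infected liver. Compounds were tested at 10–100 µM and preincubated for 10 min before the reaction was started.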

Plasmodium yoelii [9] = experiment: In vivo resistance reversal agent in chloroquine-resistant Plasmodium yoelii nigerienses infected Swiss Albino mice (Mus musculus). Parasitemia observed on day 6-10 of treatment in Group IV;range is 80-70%; assay type: functional
Plasmodium berghei [10] = experiment: In vivo resistance reversal at day 10 in chloroquine-resistant Plasmodium berghei infected Mastomys coucha at 10 mg/kg; range 20-22%; assay type: functional
[11] = test system: Plasmodium yoelii nigeriensis; experiment: In Vitro inhibition of Heme Oxygenase in Cell-free parasite Plasmodium yoelii at concentration 10 uM;NI denotes nil inhibition; assay type: functional; procedure, shortened: as §2
Plasmodium yoelii [12] = experiment: (§3) In vivo antimalarial activity as parasitemia at day 17 in chloroquine-resistant Plasmodium yoelii nigerienses infected Swiss Albino mice (Mus musculus) treated at day 10; No survivors; assay type: functional, organism-based
Plasmodium berghei [13] = experiment: as §1; assay type: functional; remark: listed apart in the source
Mus musculus = species: Mus musculus; experiment: In Vitro inhibition of Heme Oxygenase in Plasmodium yoelii (host) at concentration 100 uM; assay type: functional
Procedure, shortened: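 In vitro heme oxygenase, cell-free: post-mitochondrial fractions of P. yoelii parasites and of infected host liver. Test compounds at 10-100 µM were preincubated 10 min in the assay system before the enzyme reaction started. Activity was followed as bilirubin formation and expressed as % inhibition.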

Plasmodium berghei [14] = experiment: as §1; assay type: functional; remark: listed apart in the source
Plasmodium yoelii [15] = experiment: In vivo antimalarial activity as parasitemia at day 6 in chloroquine-resistant Plasmodium yoelii nigerienses infected Swiss Albino mice (Mus musculus); range 70-80%; assay type: functional
[16] = test system: Plasmodium yoelii nigeriensis; experiment: Hemozoin formation in chloroquine-resistant Plasmodium yoelii at 15 mg/kg for 10 days
Plasmodium berghei [17] = experiment: In vivo resistance reversal at day 10 in chloroquine-resistant Plasmodium berghei infected Mastomys coucha at 10 mg/kg; range 20-22; assay type: functional
Plasmodium yoelii [18] = experiment: Heme content after 10 days in chloroquine-resistant Plasmodium yoelii at 15 mg/kg; assay type: functional
Plasmodium berghei [19] = experiment: Heme content in chloroquine-resistant Plasmodium berghei at 15 mg/kg for 10 days; assay type: functional
Plasmodium yoelii [20] = experiment: as §3; assay type: functional, organism-based; remark: listed apart in the source
Plasmodium berghei [21] = experiment: In vivo antimalarial activity as parasitemia at day 10 in chloroquine-resistant Plasmodium berghei infected Mastomys coucha at 10 mg/kg; range 15-17%; assay type: functional
[22] = test system: Plasmodium yoelii nigeriensis; experiment: In Vitro inhibition of Heme Oxygenase in Cell-free parasite Plasmodium yoelii at concentration 100 uM; assay type: functional; procedure, shortened: as §2
Plasmodium yoelii [23] = experiment: Heme content in chloroquine-resistant Plasmodium yoelii; assay type: functional
Plasmodium yoelii [24] = experiment: Evaluated for the Heme oxygenase in chloroquine-sensitive Plasmodium yoelii; assay type: functional
Plasmodium yoelii [25] = experiment: Evaluated for the Heme oxygenase in chloroquine-resistant Plasmodium yoelii which is treated with 15 mg/kg body weight of compound for 10 days;NA denotes no activity; assay type: functional, organism-based; design: dose 15 mg/kg
[26] = test system: Plasmodium yoelii nigeriensis; experiment: Hemozoin formation in chloroquine-sensitive Plasmodium yoelii
Plasmodium yoelii [27] = experiment: In vivo antimalarial activity as survivors after 1 month in chloroquine-resistant Plasmodium yoelii nigeriensis infected Swiss Albino mice (Mus musculus) at 15 mg/kg combined with 10 mg/kg chloroquine; assay type: functional
Plasmodium berghei [28] = experiment: Evaluated for the Heme oxygenase (Values are mean +/- SD of 4 separate observations. Specific activity in nmol/h/mg protein) in chloroquine-sensitive Plasmodium berghei; assay type: functional
Procedure, shortened: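 Mastomys carrying CQ-resistant P. berghei were dosed orally at 15 mg/kg for 10 days. Untreated CQ-resistant and CQ-sensitive parasites served as reference samples. Parasites were isolated by density-gradient centrifugation and saponin lysis. Heme oxygenase was followed as bilirubin formation in the post-mitochondrial fraction and expressed as nmol/h/mg protein.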

Plasmodium berghei [29] = experiment: Heme content in chloroquine-sensitive Plasmodium berghei; assay type: functional
[30] = biological target: T1, Glutathione S-transferase (Plasmodium yoelii yoelii) (UniProt Q7REH6); experiment: Inhibition of Glutathione S-transferase in Plasmodium yoelii nigeriensis isolated from infected mice (Mus musculus) (oral); assay type: functional; conditions: concentration not given here
T1 sequence (whole entry): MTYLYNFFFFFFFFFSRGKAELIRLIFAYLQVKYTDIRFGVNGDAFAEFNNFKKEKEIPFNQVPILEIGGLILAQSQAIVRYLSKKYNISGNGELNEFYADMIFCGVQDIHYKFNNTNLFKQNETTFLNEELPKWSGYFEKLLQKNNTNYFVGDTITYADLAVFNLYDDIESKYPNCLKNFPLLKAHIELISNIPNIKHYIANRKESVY
Procedure, shortened: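 Mice infected with P. yoelii nigeriensis were dosed orally at 15 mg/kg body wt for 5 days. Parasites were then isolated from blood by density-gradient centrifugation and saponin lysis. Glutathione-S-transferase (and heme oxygenase) activity is given as % inhibition.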

Plasmodium berghei [31] = experiment: Hemozoin formation in chloroquine-sensitive Plasmodium berghei
[32] = test system: Plasmodium yoelii nigeriensis; experiment: In Vitro inhibition of Heme Oxygenase in Cell-free parasite Plasmodium yoelii at concentration 10 uM; assay type: functional; procedure, shortened: as §2
Plasmodium yoelii [33] = experiment: Heme content in chloroquine-sensitive Plasmodium yoelii; assay type: functional
Plasmodium yoelii [34] = experiment: In vivo antimalarial activity as MST of 1 week in chloroquine-resistant Plasmodium yoelii nigerienses infected Swiss Albino mice (Mus musculus) at 10 mg/kg chloroquine; assay type: functional
Plasmodium yoelii [35] = experiment: In vivo resistance reversal in chloroquine-resistant Plasmodium yoelii nigeriensis infected Swiss Albino mice (Mus musculus); range is 1-2%; assay type: functional
Plasmodium yoelii [36] = experiment: In vivo antimalarial activity as pretreatment parasitemia in chloroquine-resistant Plasmodium yoelii nigerienses infected Swiss Albino mice (Mus musculus); range 1-2%; assay type: functional
Plasmodium yoelii [37] = experiment: In vivo antimalarial activity as MST of 1 week in chloroquine-resistant Plasmodium yoelii nigeriensis infected Swiss Albino mice (Mus musculus) at 15 mg/kg; assay type: functional
Plasmodium berghei [38] = experiment: In vivo antimalarial activity as parasitemia at day 10 in chloroquine-resistant Plasmodium berghei infected Mastomys coucha; range 20-22%; assay type: functional
Plasmodium berghei [39] = experiment: In vivo antimalarial activity as parasitaemia at day 17 in chloroquine-resistant Plasmodium berghei infected Mastomys coucha treated to day 10; range 25-30%; assay type: functional

Compound: CCN(CC)CCCN1CC/C(=C\c2ccc(OC)cc2)C1
- Mean survival time (Plasmodium yoelii [1]): 1
- Parasites (Plasmodium berghei [2]): >30%
- Mean [3]: 43.3 pmol/mg
- Mean survival time (Plasmodium berghei [4]): 22 days
- Parasites (Plasmodium yoelii [5]): 2%
- Parasites (Plasmodium yoelii [6]): 80%
- Parasites (Plasmodium berghei [7]): 5%
- inhibition [8]: 64%
- Parasites (Plasmodium yoelii [9]): 80%
- Mean survival time (Plasmodium berghei [10]): 22 days
- NI [11]: No inhibition
- NS (Plasmodium yoelii [12]): No survivors
- Parasites (Plasmodium berghei [13]): 5%
- inhibition (Mus musculus): 31%
- Parasites (Plasmodium berghei [14]): 5%
- Parasites (Plasmodium yoelii [15]): 80%
- Mean [16]: 45.1 pmol/mg
- Mean survival time (Plasmodium berghei [17]): 22 days
- Mean (Plasmodium yoelii [18]): 172 pmol/mg
- Mean (Plasmodium berghei [19]): 321 pmol/mg
- NS (Plasmodium yoelii [20]): No survivors
- Parasites (Plasmodium berghei [21]): 17%
- inhibition [22]: 87%
- Mean (Plasmodium yoelii [23]): 109 pmol/mg
- Mean (Plasmodium yoelii [24]): 10.2 nM/h/mg
- NA (Plasmodium yoelii [25]): inactive
- Mean [26]: 109 pmol/mg
- Mean survival time (Plasmodium yoelii [27]): > 1 month
- Mean (Plasmodium berghei [28]): 7.32 nM/h/mg
- Mean (Plasmodium berghei [29]): 344 pmol/mg
- inhibition [30]: 99%
- Mean (Plasmodium berghei [31]): 101 pmol/mg
- inhibition [32]: 48%
- Mean (Plasmodium yoelii [33]): 218 pmol/mg
- Mean survival time (Plasmodium yoelii [34]): 1
- Parasites (Plasmodium yoelii [35]): 2%
- Parasites (Plasmodium yoelii [36]): 2%
- Mean survival time (Plasmodium yoelii [37]): 1
- Parasites (Plasmodium berghei [38]): 22%
- Parasites (Plasmodium berghei [39]): >30%

From ChEMBL document CHEMBL1133641, “A new class of potential chloroquine-resistance reversal agents for Plasmodia: syntheses and biological evaluation of 1-(3'-diethylaminopropyl)-3-(substituted phenylmethylene)pyrrolidines” (2000)
